Source: ChEMBL document CHEMBL2311514, “Further exploration of M₁ allosteric agonists: subtle structural changes abolish M₁ allosteric agonism and result in pan-mAChR orthosteric antagonism” (Bioorg Med Chem Lett, 2013)
Substitutions are numbered along the chain they refer to. Active and inactive are the calls of the source. The calls are words filed in the database; no cut-off is given here.

What was measured:
[1] = molecular target: T1, Muscarinic acetylcholine receptor M1 (Rattus norvegicus, UniProt P08482); assay: (§1) Partial agonist activity at rat muscarinic M1 receptor expressed in CHO cells calcium response; type: functional, cell-based
T1 sequence (P08482 whole entry): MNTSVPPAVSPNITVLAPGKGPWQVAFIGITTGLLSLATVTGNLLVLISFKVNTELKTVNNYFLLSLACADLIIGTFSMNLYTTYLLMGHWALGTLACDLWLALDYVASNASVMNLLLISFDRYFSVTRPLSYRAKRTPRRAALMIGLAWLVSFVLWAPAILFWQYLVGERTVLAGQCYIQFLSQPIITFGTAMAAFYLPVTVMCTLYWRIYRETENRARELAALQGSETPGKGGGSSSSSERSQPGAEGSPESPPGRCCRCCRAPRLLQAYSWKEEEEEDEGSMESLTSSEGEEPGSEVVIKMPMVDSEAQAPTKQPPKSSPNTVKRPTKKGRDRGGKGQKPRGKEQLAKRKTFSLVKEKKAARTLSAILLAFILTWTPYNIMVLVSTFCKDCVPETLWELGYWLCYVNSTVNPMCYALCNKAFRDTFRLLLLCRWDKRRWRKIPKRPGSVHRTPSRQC
In short: (§2)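 Run in agonist mode as concentration-response curves on rat M1–M5 receptors. EC50 and pEC50 were taken from the curves. Efficacy was expressed as a percentage of the maximal acetylcholine response.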

[2] = molecular target: T2, Muscarinic acetylcholine receptor M1 (Rattus norvegicus) (UniProt P08482); assay: Partial agonist activity at rat muscarinic M1 receptor expressed in CHO cells calcium response relative to acetylcholine; type: functional, cell-based; in short: as §2
T2 sequence (whole entry): T1 sequence (P08482 whole entry)

[3] = molecular target: T3, Muscarinic acetylcholine receptor M5 (Rattus norvegicus, UniProt P08911); assay: (§3) Antagonist activity at rat muscarinic M5 receptor expressed in CHO cells assessed as inhibition of Ach-induced calcium response; type: functional, cell-based
T3 sequence (P08911 whole entry): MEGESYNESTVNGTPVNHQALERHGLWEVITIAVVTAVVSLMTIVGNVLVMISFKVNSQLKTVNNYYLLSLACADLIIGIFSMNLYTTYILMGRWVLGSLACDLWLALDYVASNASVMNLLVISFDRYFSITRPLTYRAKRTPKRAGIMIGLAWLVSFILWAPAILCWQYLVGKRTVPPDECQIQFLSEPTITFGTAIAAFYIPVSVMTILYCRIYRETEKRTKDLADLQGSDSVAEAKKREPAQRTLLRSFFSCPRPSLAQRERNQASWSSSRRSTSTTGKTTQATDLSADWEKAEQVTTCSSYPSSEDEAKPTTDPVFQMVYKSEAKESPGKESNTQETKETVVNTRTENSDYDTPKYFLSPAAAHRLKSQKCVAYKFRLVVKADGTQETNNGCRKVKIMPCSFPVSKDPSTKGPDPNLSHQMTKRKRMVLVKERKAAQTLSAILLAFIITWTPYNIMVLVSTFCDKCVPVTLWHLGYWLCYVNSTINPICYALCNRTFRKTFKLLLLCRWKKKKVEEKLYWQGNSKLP

[4] = molecular target: T4, Muscarinic acetylcholine receptor M1 (Homo sapiens) (UniProt P11229); assay: Antagonist activity at human muscarinic M1 receptor expressed in CHO cells assessed as inhibition of acetylcholine-induced calcium response; type: functional, cell-based
T4 sequence (whole entry): T1 sequence (P08482 whole entry) with V5A, S254T, S309P, K320R, G337A, V413I

[5] = molecular target: T5, Muscarinic acetylcholine receptor M4 (Rattus norvegicus, UniProt P08485); assay: (§4) Antagonist activity at rat muscarinic M4 receptor expressed in CHO cells assessed as inhibition of Ach-induced calcium response; type: functional, cell-based
T5 sequence (P08485 whole entry): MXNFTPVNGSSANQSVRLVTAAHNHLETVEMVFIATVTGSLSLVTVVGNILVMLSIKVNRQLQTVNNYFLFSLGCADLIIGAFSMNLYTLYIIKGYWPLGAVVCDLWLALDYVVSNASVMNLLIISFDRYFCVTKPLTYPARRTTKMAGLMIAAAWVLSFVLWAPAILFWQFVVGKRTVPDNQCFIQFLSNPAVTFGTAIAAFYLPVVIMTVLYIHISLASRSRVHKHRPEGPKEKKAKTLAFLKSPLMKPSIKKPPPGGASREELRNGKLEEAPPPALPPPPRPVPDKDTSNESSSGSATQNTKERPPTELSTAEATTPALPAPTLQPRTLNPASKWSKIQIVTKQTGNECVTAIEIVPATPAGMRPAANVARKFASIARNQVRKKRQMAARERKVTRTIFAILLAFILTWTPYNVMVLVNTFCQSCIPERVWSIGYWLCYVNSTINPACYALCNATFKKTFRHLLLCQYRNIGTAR

[6] = molecular target: T2, Muscarinic acetylcholine receptor M1 (Rattus norvegicus); assay: as §1; type: functional, cell-based; in short: as §2
[7] = molecular target: T1, Muscarinic acetylcholine receptor M1; assay: Displacement of [3H]NMS from rat muscarinic M1 receptor expressed in CHO cells after 3 hrs; type: cell-based
[8] = molecular target: T2, Muscarinic acetylcholine receptor M1 (Rattus norvegicus); assay: (§5) Antagonist activity at rat muscarinic M1 receptor expressed in CHO cells assessed as inhibition of Ach-induced calcium response; type: functional, cell-based
[9] = molecular target: T1, Muscarinic acetylcholine receptor M1; assay: as §5; type: functional, cell-based
[10] = molecular target: T6, Muscarinic acetylcholine receptor M2 (Homo sapiens) (UniProt P08172); assay: (§6) Antagonist activity at human muscarinic M2 receptor expressed in CHO cells assessed as inhibition of Ach-induced calcium response; type: functional, cell-based
T6 sequence (whole entry): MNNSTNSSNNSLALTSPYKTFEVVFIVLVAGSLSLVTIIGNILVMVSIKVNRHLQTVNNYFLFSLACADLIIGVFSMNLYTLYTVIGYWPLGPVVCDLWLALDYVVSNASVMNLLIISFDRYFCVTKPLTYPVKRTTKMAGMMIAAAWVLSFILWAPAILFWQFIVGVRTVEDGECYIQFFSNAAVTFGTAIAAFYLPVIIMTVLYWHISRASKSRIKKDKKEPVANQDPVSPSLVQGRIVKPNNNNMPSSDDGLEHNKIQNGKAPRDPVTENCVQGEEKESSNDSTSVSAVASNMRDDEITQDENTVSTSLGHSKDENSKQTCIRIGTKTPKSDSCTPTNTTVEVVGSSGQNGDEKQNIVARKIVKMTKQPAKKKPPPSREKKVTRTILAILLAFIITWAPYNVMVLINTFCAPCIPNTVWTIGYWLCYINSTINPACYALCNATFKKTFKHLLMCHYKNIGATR

[11] = molecular target: T7, Muscarinic acetylcholine receptor M5 (Homo sapiens) (UniProt P08912); assay: (§7) Antagonist activity at human muscarinic M5 receptor expressed in CHO cells assessed as inhibition of Ach-induced calcium response; type: functional, cell-based
T7 sequence (whole entry): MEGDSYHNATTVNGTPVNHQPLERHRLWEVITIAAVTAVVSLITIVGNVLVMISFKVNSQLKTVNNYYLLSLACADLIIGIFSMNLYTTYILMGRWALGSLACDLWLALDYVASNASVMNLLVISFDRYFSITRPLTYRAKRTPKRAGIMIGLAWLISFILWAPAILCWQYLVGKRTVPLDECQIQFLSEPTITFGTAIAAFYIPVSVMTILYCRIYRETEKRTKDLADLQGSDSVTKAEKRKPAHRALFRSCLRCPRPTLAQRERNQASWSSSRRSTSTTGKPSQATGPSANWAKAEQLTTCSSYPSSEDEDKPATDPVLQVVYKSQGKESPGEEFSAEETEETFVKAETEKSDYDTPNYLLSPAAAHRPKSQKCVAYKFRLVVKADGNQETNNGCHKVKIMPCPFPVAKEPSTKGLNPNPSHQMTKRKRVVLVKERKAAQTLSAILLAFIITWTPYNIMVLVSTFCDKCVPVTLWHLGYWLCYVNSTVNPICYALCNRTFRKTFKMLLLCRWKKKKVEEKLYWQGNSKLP

[12] = molecular target: T2, Muscarinic acetylcholine receptor M1 (Rattus norvegicus); assay: Orthosteric antagonist activity at rat muscarinic M1 receptor expressed in CHO cells using [3HNMS] at 50 uM by dissociation kinetic studies; type: cell-based
[13] = molecular target: T8, Muscarinic acetylcholine receptor M3 (Rattus norvegicus, UniProt P08483); assay: (§8) Antagonist activity at rat muscarinic M3 receptor expressed in CHO cells assessed as inhibition of Ach-induced calcium response; type: functional, cell-based
T8 sequence (P08483 whole entry): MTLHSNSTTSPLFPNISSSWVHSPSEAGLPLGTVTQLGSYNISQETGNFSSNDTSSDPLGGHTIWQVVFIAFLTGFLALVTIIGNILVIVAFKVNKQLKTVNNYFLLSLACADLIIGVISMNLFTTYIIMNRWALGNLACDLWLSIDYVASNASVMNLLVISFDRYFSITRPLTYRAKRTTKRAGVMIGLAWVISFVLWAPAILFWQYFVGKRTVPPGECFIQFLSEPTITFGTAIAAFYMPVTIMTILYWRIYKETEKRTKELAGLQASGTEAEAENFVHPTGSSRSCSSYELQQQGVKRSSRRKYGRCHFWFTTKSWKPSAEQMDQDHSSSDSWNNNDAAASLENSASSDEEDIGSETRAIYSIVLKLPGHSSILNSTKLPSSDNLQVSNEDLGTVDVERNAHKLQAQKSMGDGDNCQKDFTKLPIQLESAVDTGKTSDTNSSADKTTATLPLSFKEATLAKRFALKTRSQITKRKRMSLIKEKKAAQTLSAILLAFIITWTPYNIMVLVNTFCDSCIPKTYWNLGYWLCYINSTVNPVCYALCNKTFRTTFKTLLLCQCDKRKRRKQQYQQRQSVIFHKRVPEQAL

[14] = molecular target: T9, Muscarinic acetylcholine receptor M2 (Rattus norvegicus, UniProt P10980); assay: (§9) Antagonist activity at rat muscarinic M2 receptor expressed in CHO cells assessed as inhibition of Ach-induced calcium response; type: functional, cell-based
T9 sequence (P10980 whole entry): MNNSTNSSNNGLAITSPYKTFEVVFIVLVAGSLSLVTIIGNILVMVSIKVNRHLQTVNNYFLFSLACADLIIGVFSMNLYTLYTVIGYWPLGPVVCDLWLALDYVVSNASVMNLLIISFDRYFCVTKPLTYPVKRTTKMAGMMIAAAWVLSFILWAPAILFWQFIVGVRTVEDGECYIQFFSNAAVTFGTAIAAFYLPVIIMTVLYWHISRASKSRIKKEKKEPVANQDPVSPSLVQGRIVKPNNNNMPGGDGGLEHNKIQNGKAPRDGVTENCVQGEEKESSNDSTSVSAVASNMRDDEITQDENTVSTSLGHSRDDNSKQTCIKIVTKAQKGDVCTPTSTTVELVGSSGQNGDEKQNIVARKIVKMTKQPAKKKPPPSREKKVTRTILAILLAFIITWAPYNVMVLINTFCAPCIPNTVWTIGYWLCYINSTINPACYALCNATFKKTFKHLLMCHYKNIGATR

[15] = molecular target: T10, Muscarinic acetylcholine receptor M5 (Rattus norvegicus) (UniProt P08911); assay: as §3; type: functional, cell-based
T10 sequence (whole entry): T3 sequence (P08911 whole entry)

[16] = molecular target: T11, Muscarinic acetylcholine receptor M4 (Rattus norvegicus) (UniProt P08485); assay: as §4; type: functional, cell-based
T11 sequence (whole entry): T5 sequence (P08485 whole entry)

[17] = molecular target: Muscarinic acetylcholine receptor M3 (Rattus norvegicus) (UniProt P08483); assay: as §8; type: functional, cell-based
Sequence of Muscarinic acetylcholine receptor M3 (Rattus norvegicus) (P08483 whole entry, looked up): as the sequence (P08483 whole entry) above

[18] = molecular target: T12, Muscarinic acetylcholine receptor M2 (Rattus norvegicus) (UniProt P10980); assay: as §9; type: functional, cell-based
T12 sequence (whole entry): T9 sequence (P10980 whole entry)

[19] = molecular target: T13, Muscarinic acetylcholine receptor M5 (Homo sapiens, UniProt P08912); assay: Partial agonist activity at human muscarinic M5 receptor expressed in CHO cells calcium response; type: functional, cell-based
T13 sequence (P08912 whole entry): T7 sequence (whole entry)

[20] = molecular target: T9, Muscarinic acetylcholine receptor M2; assay: Partial agonist activity at rat muscarinic M2 receptor expressed in CHO cells calcium response; type: functional, cell-based; in short: as §2
[21] = molecular target: T14, Muscarinic acetylcholine receptor M2 (Homo sapiens, UniProt P08172); assay: as §6; type: functional, cell-based
T14 sequence (P08172 whole entry): T6 sequence (whole entry)

[22] = molecular target: T14, Muscarinic acetylcholine receptor M2; assay: Partial agonist activity at human muscarinic M2 receptor expressed in CHO cells calcium response; type: functional, cell-based
[23] = molecular target: T8, Muscarinic acetylcholine receptor M3; assay: Partial agonist activity at rat muscarinic M3 receptor expressed in CHO cells calcium response; type: functional, cell-based; in short: as §2
[24] = molecular target: T13, Muscarinic acetylcholine receptor M5; assay: as §7; type: functional, cell-based

CCOC(=O)N1CCC(N2CCC[C@@H](NC(=O)c3cccc(Br)c3)C2)CC1
EC50 [1]: 2 µM
Imax [2]: 37.4%

Cc1ccccc1CN1CCC(N2CCC(n3c(=O)[nH]c4ccccc43)C(F)C2)CC1 (centres undefined)
IC50 ([3]; cho, read-out: IC50): > 10 µM
IC50 ([3]; read-out: pIC50 (converted)): > 10 µM
inhibition [4]: Active
IC50 [5]: 5.2 µM
Activity [6]: inactive
Ki [7]: 1.35 µM
Imax [8]: 13.6%
IC50 ([9]; read-out: IC50): 4.9 µM
inhibition [10]: Active
inhibition [11]: Active
Activity [12]: Active
IC50 ([13]; cho, read-out: IC50): > 10 µM
IC50 ([13]; read-out: pIC50 (converted)): > 10 µM
IC50 ([14]; cho, read-out: IC50): > 10 µM
IC50 ([14]; read-out: pIC50 (converted)): > 10 µM

CCOC(=O)N1CCC(N[C@H]2CCCN(C(=O)c3ccccc3)C2)CC1
inhibition [15]: Active
inhibition [16]: Active
Imax [8]: 3%
IC50 ([9]; read-out: IC50): 0.273 µM
IC50 ([9]; read-out: pIC50 (converted)): 0.479 µM
inhibition [17]: Active
inhibition [18]: Active

Cc1ccccc1CN1CCC(N2CCC(n3c(=O)[nH]c4ccccc43)CC2)CC1
EC50 [19]: > 30 µM
IC50 ([3]; read-out: IC50): 3.97 µM
EC50 [20]: > 30 µM
IC50 [21]: 3.5 µM
Imax [2]: 69.3%
EC50 [22]: > 30 µM
EC50 [23]: > 30 µM
IC50 [24]: 4.9 µM
IC50 ([13]; read-out: IC50): 5.48 µM
IC50 ([14]; read-out: IC50): 1.29 µM

CCOC(=O)N1CCC(N2CCC[C@@H](NC(=O)c3ccc(C(F)(F)F)nc3)C2)CC1
IC50 ([3]; read-out: IC50): > 10 µM
IC50 [5]: > 10 µM
Imax [8]: 2.7%
IC50 ([9]; read-out: pIC50 (converted)): 3.16 µM
IC50 ([13]; read-out: IC50): > 10 µM
IC50 ([14]; read-out: pIC50 (converted)): 1.07 µM

Cc1ccccc1CN1CCC(N2CC3CC(n4c(=O)[nH]c5ccccc54)CC3C2)CC1 (centres undefined)
IC50 ([3]; read-out: IC50): > 10 µM
IC50 [5]: > 10 µM
Activity [6]: inactive
Imax [8]: -1.07%
IC50 ([9]; read-out: IC50): 6.4 µM
IC50 ([13]; read-out: IC50): > 10 µM
IC50 ([14]; read-out: IC50): > 10 µM

CCOC(=O)N1CCC(N2CCC[C@@H](NC(=O)c3cc(Br)cc(Br)c3)C2)CC1
Imax [8]: 0.4%
IC50 ([9]; read-out: pIC50 (converted)): 3.39 µM
